Consider 14 compounds from PMC8327296 (Journal of medicinal chemistry, 2018).

Data set [1] has as its target T1, A1R (Homo sapiens, UniProt P30542).
T1 sequence (P30542 1-326): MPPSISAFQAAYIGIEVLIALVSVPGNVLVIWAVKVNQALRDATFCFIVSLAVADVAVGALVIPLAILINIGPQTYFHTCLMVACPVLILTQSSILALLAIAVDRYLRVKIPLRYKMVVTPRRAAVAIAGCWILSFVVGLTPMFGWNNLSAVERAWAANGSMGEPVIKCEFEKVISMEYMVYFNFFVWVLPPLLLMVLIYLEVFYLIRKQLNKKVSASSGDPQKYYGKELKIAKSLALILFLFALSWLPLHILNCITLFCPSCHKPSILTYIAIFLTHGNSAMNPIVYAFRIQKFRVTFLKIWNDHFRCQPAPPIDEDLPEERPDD
As to the kind of experiment: Competition radioligand binding, human A1R. In a few lines: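 Membranes from HEK293 cells expressing recombinant human A1R (DMEM, 10% FBS, 37 °C, 5% CO2), treated with adenosine deaminase 3 units/mL for 30 min at 37 °C. 20 μg protein per tube incubated 60 min at 25 °C in 50 mM Tris·HCl with 10 mM MgCl2, 0.5 nM [3H]8-cyclopentyl-1,3-dipropylxanthine and varied test compound. Nonspecific binding defined with 10 μM XAC. Bound ligand collected on GF/B filters and counted by scintillation. Ki by Cheng–Prusoff; mean ± SEM of 2–4 experiments in duplicate.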

For another data set, the target named is recombinant A2AR (human) (Homo sapiens, UniProt P29274). Nature of the data set: Competition radioligand binding, human A2AR. To be noted: for inhibition at 1 µM: read-out: % inhib., A2A. In a few lines:
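Human A2AR expressed in HEK293 cells; membranes treated with adenosine deaminase 3 units/mL for 30 min at 37 °C. […] Nonspecific binding with 10 μM XAC. Filtration on GF/B, scintillation counting. Ki by Cheng–Prusoff, mean ± SEM of 2–4 experiments in duplicate.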

The target of another data set is T2, recombinant A2BR (human) (Homo sapiens, UniProt P29275).
T2 sequence (P29275 1-332): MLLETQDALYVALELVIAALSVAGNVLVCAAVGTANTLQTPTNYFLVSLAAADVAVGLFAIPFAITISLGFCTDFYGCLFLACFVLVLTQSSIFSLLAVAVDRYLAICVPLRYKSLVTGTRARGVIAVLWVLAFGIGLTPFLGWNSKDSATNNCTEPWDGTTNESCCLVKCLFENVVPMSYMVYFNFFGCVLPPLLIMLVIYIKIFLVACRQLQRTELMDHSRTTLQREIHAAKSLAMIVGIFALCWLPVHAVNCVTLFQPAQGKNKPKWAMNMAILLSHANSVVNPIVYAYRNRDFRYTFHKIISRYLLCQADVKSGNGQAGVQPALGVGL
As to the kind of experiment: Competition radioligand binding, human A2BR. The method in brief: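 Adenosine deaminase-treated membranes (3 units/mL, 30 min, 37 °C) of HEK293 cells carrying recombinant human A2BR. […] Nonspecific binding with 100 μM XAC. GF/B filtration, scintillation counting. Ki via Cheng–Prusoff, mean ± SEM of 2–4 experiments in duplicate.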

In a further data set the target is T3, recombinant A3R (human) (Homo sapiens, UniProt P0DMS8).
T3 sequence (P0DMS8 1-318): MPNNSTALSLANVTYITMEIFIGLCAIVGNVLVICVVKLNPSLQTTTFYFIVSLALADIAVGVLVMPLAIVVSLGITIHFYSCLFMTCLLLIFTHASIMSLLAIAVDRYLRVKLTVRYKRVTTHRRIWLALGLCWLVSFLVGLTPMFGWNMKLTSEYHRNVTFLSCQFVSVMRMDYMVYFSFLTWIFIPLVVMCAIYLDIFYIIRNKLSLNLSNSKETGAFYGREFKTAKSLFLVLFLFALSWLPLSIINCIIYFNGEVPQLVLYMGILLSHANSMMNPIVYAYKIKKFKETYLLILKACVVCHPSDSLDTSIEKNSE
As to the kind of experiment: Competition radioligand binding, human A3R. The conditions noted are these: for inhibition at 1 µM: read-out: % inhib., A3.

The target in data set [2] is T1, A1R. Nature of the data set: cAMP accumulation assay. The class given is cell-based. To be noted: for Emax: HEK293, read-out: A1 functional efficacy (Emax %). The method in brief:
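HEK293 cells expressing A1R seeded at 1,000 cells/well on poly-D-lysine and kept overnight at 37 °C. Preincubated 30 min at 37 °C with adenosine deaminase 3 units/ml, rolipram 10 μM and the A2B antagonist PSB603 1 μM. Agonist applied 20 min, then forskolin 10 μM for 15 min at 37 °C. Cells lysed in 0.3% Tween-20 and cAMP measured by AlphaScreen. Emax relative to a reference agonist set at 100%.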
A general note: Changes in cAMP serve as a functional read-out for many G protein-coupled receptors.

For data set [3], the target named is T4, A1R, rat brain membranes (forebrain) (Rattus norvegicus, UniProt P25099).
T4 sequence (P25099 1-326): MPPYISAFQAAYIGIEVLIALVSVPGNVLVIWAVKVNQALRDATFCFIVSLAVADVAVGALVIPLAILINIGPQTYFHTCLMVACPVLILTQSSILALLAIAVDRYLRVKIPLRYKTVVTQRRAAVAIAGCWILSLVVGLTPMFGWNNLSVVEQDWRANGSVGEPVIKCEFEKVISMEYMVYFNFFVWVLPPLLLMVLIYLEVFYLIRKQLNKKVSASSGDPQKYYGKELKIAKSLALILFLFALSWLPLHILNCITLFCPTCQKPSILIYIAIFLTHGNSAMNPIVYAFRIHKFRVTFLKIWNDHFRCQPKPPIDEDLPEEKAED
Nature of the data set: Competition radioligand binding, rat brain homogenates. In a few lines: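 Rat forebrain homogenate incubated 60 min at 25 °C in 50 mM Tris·HCl with 10 mM MgCl2, 0.5 nM [3H]8-cyclopentyl-1,3-dipropylxanthine and varied test compound. Nonspecific binding defined with 10 μM XAC. Separation by GF/B filtration with 3 ice-cold buffer washes, then scintillation counting. IC50 converted to Ki by Cheng–Prusoff; mean ± SEM of 2–4 experiments in duplicate.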

In data set [4] the target is A2AR, rat brain membranes (striatum) (Rattus norvegicus, UniProt P30543). Nature of the data set: Competition radioligand binding, rat brain homogenates. The method in brief: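 Rat striatum homogenate incubated 60 min at 25 °C in 50 mM Tris·HCl/10 mM MgCl2 with 0.8 nM [3H]ZM241385 and varied test compound. Nonspecific binding defined with 10 μM XAC. GF/B filtration with 3 ice-cold washes, then scintillation counting. Ki from IC50 by Cheng–Prusoff; mean ± SEM of 2–4 experiments in duplicate.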

Data set [5] is described as follows: Small animal PET, brain uptake in rats. The class given is in vivo, rat. To be noted: 11C-labelled compound; for BBB permeability: rat pilot PET study; for standard uptake value (SUV), brain uptake: rat, whole brain, 10 min after intravenous administration. In a few lines: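 Male Wistar rats (2–3 months, 318 ± 40 g) under 2–5% isoflurane, temperature held near 36.9 °C. After a 10 min transmission scan, 20.8–37.0 MBq 11C-labelled test compound in saline infused iv (tail vein or penile catheter, 600 μL/min). 90 min dynamic list-mode microPET, template coregistration, regional time-activity curves. Test–retest (n=3) 30 min later; blocking drugs given 10 min before the second injection.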

Sequence of recombinant A2AR (human) (P29274 whole entry): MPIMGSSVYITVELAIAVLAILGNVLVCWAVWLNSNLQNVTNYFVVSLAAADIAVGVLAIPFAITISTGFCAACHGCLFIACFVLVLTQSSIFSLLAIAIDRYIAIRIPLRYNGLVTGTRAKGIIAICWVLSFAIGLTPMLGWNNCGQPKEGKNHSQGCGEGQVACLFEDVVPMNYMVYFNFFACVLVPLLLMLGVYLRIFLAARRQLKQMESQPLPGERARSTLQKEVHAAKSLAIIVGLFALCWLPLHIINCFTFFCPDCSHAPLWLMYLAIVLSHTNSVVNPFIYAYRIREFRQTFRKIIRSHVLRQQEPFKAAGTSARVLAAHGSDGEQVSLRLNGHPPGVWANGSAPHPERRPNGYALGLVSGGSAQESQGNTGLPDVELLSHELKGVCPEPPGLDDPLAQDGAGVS
Sequence of A2AR, rat brain membranes (striatum) (P30543 whole entry): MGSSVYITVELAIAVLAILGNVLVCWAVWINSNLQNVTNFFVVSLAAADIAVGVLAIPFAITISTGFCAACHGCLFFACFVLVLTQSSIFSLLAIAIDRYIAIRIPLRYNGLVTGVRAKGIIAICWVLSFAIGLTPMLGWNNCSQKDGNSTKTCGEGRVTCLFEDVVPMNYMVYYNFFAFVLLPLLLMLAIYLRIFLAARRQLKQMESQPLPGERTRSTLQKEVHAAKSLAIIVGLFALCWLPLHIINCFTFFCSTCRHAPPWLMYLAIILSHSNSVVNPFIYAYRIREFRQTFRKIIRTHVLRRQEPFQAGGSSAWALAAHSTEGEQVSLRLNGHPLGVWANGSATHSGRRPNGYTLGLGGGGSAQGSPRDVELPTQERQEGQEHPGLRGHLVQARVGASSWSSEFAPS

As a reminder, the Ki is a measure of affinity in units of concentration, obtained from inhibition or displacement. As usually defined, the Emax is the maximal effect, on the per cent scale that the assay sets. On to `COc1ccc(-c2nc(SCc3cccc(C)n3)nc(N)c2C#N)cc1` [21a, 4-Amino-6-(4-methoxyphenyl)-2-(((6-methylpyridin-2-yl)methyl)thio)pyrimidine-5-carbonitrile], for which the Ki at A1R [1] came out at 0.029 ± 0.0001 µM; at recombinant A2BR (human), 0.305 ± 0.108 µM. Further, the inhibition at 1 µM was 32 ± 2% at recombinant A2AR (human) and 44 ± 3% at recombinant A3R (human). Moreover, the Emax on A1R [2] is -2 ± 3.5%.
The compound `COc1cccc(-c2nc(SCc3cccc(C)n3)nc(N)c2C#N)c1` [21b, 4-Amino-6-(3-methoxyphenyl)-2-(((6-methylpyridin-2-yl)methyl)thio)pyrimidine-5-carbonitrile] showed a Ki on A1R [1] of 0.0072 ± 0.0024 µM. Further, the inhibition at 1 µM on recombinant A2AR (human) is 46 ± 1%; on recombinant A2BR (human) (read-out: % inhib., A2B), 35 ± 10%; on recombinant A3R (human), 42 ± 11%. Further, the Emax on A1R [2] was 3.4 ± 1.9%.
`COc1ccc(-c2nc(SCc3ncc[nH]3)nc(N)c2C#N)cc1` [21c, 2-(((1H-Imidazol-2-yl)methyl)thio)-4-amino-6-(4-methoxyphenyl)pyrimidine-5-carbonitrile]: the inhibitory constant (Ki) at A1R [1] came to 0.306 ± 0.017 µM; on recombinant A2BR (human), 0.237 ± 0.048 µM. Further, the inhibition at 1 µM on recombinant A3R (human) is 51 ± 5%. Moreover, on A1R [2], the Emax stood at 1.4 ± 3.1%.
For the compound `COc1cccc(-c2nc(SCc3ncc[nH]3)nc(N)c2C#N)c1` [21d, 2-(((1H-Imidazol-2-yl)methyl)thio)-4-amino-6-(3-methoxyphenyl)pyrimidine-5-carbonitrile], the Ki is 0.048 ± 0.0028 µM at A1R [1], 0.554 ± 0.273 µM at recombinant A2AR (human), 0.208 ± 0.027 µM at recombinant A2BR (human) and 0.703 ± 0.05 µM on recombinant A3R (human). In addition, on A1R [2], the Emax was found to be 4.9 ± 3.3%.
`Cc1cccc(CSc2nc(N)c(C#N)c(-c3cccc(O)c3)n2)n1` [21e, 4-Amino-6-(3-hydroxyphenyl)-2-(((6-methylpyridin-2-yl)methyl)thio)pyrimidine-5-carbonitrile]: the Ki is 0.018 ± 0.0021 µM on A1R [1], 0.093 ± 0.063 µM on recombinant A2AR (human), 0.126 ± 0.012 µM at recombinant A2BR (human) and 0.079 ± 0.0094 µM at recombinant A3R (human). At A1R [2], the Emax worked out at 18 ± 3.3%.
Taken in the same sequence, the figures for `N#Cc1c(N)nc(SCc2ncc[nH]2)nc1-c1cccc(O)c1` [21f, 2-(((1H-Imidazol-2-yl)methyl)thio)-4-amino-6-(3-hydroxyphenyl)pyrimidine-5-carbonitrile] were 0.11 ± 0.031 µM, 0.096 ± 0.0133 µM, 0.038 ± 0.0073 µM, 0.112 ± 0.014 µM and 41 ± 6.1%.
Consider `COc1ccc(-c2c(C#N)c(N)nc(SCc3cccc(C)n3)c2C#N)cc1` [22a, 2-Amino-4-(4-methoxyphenyl)-6-(((6-methylpyridin-2-yl)methyl)thio)pyridine-3,5-dicarbonitrile], for which the Ki on A1R [1] stood at 0.0029 ± 0.0007 µM; at recombinant A2AR (human), 0.035 ± 0.019 µM; at recombinant A2BR (human) it was 0.03 ± 0.0025 µM; at recombinant A3R (human) it was 0.701 ± 0.244 µM. The Emax on A1R [2] is -0.06 ± 3.3%.
By EC50 is commonly meant the concentration needed to bring the measured effect to its halfway point. `COc1cccc(-c2c(C#N)c(N)nc(SCc3cccc(C)n3)c2C#N)c1` [22b, 2-Amino-4-(3-methoxyphenyl)-6-(((6-methylpyridin-2-yl)methyl)thio)pyridine-3,5-dicarbonitrile]: the Ki at A1R [1] was 0.00049 ± 6e-05 µM; at recombinant A2AR (human) it was 0.071 ± 0.025 µM; on recombinant A2BR (human) it was 0.075 ± 0.03 µM; in data set [3], 0.00021 µM; in data set [4], 0.052 µM. On recombinant A3R (human), the inhibition at 1 µM was found to be 42 ± 11%. In addition, the EC50 at A1R [2] worked out at 0.001 µM. The Emax on A1R [2] amounted to 16 ± 2.3%.
`Cc1cccc(CSc2nc(N)c(C#N)c(-c3cccc(O)c3)c2C#N)n1` [22e, 2-Amino-4-(3-hydroxyphenyl)-6-(((6-methylpyridin-2-yl)methyl)thio)pyridine-3,5-dicarbonitrile]: the Ki amounted to 0.0035 ± 0.0013 µM on A1R [1], 0.015 ± 0.0031 µM at recombinant A2AR (human), 0.024 ± 0.016 µM on recombinant A2BR (human) and 0.074 ± 0.0034 µM at recombinant A3R (human). In addition, the Emax at A1R [2] was determined as 109 ± 7.8%.
Regarding `CC(=O)Nc1ccc(-c2c(C#N)c(N)nc(SCc3cccc(C)n3)c2C#N)cc1` [22g, N-(4-(2-Amino-3,5-dicyano-6-(((6-methylpyridin-2-yl)methyl)thio)pyridin-4-yl)phenyl)acetamide], the Ki stood at 0.053 ± 0.018 µM on A1R [1], 0.0028 ± 0.0001 µM at recombinant A2AR (human), 0.0012 ± 0.0002 µM on recombinant A2BR (human) and 0.022 ± 0.0067 µM at recombinant A3R (human). Also, at A1R [2], the Emax was determined as 122 ± 5.2%.
As for `CSc1nc(N)c(C#N)c(-c2ccc(NC(C)=O)cc2)c1C#N` [compound 12, N-(4-(2-Amino-3,5-dicyano-6-(methylthio)pyridin-4-yl)phenyl)acetamide], the BBB permeability result in data set [5] is “poor BBB permeability”.
For `CSc1nc(N)c(C#N)c(-c2ccc(NC(C)=O)cc2)n1` [compound 13, N-(4-(6-Amino-5-cyano-2-(methylthio)pyrimidin-4-yl)phenyl)acetamide], in data set [5], the BBB permeability entry is on record as “poor BBB permeability”.
Consider `COc1ccc(-c2c(C#N)c(N)nc(SC)c2C#N)cc1` [compound 14, 2-Amino-4-(4-methoxyphenyl)-6-(methylthio)pyridine-3,5-dicarbonitrile], for which the “standard uptake value (SUV), brain uptake” value in data set [5] is recorded as ~ 3 g/mL.
Consider `COc1ccc(-c2nc(SC)nc(N)c2C#N)cc1` [compound 15, 4-Amino-6-(4-methoxyphenyl)-2-(methylthio)pyrimidine-5-carbonitrile], for which the “standard uptake value (SUV), brain uptake” value in data set [5] is ~ 3 g/mL.
